Test results reported in paper PMC7564327 (Acta Pharmaceutica Sinica. B, 2020).

What was measured:
[1] = target: T1, hOATP1B1 (Homo sapiens, UniProt Q9Y6L6); experiment: Inhibition of 3H-ES uptake in HEK293-hOATP1B1 cells; format: in vitro ADME; conditions: 100 μmol/L IPT, ISP; 100 μg/mL AD extract; substrate 3H-ES
T1 sequence (Q9Y6L6 1-691): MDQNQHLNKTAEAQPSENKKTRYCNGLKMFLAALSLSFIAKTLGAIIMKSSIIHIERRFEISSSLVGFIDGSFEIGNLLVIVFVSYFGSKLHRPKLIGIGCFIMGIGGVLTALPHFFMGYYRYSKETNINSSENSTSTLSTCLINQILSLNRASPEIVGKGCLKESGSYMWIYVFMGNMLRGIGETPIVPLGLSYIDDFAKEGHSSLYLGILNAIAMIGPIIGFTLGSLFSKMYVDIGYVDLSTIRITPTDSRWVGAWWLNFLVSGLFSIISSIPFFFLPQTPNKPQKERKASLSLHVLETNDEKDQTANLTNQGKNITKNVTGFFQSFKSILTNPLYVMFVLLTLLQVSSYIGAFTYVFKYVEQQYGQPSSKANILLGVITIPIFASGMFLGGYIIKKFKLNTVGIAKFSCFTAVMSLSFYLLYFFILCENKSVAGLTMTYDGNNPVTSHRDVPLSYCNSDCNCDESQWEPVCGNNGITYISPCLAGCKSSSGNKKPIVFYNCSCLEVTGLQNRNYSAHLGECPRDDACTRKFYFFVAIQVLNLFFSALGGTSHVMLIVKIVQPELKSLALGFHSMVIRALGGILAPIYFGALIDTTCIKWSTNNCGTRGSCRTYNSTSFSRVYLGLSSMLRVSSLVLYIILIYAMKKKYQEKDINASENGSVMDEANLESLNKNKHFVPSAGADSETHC
Outline: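 HEK293 cells stably overexpressing the human transporter, grown in DMEM with 10% FBS and penicillin/streptomycin at 5% CO₂, then seeded in 24-well plates and used at confluence. Cells incubated at 37 °C for 2 min with 50 nmol/L ³H-estrone sulfate, with or without test compound or extract; final DMSO below 0.5%. Stopped by three cold DPBS washes, lysed in 0.1 mol/L NaOH, and counted by liquid scintillation (DPM).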

[2] = target: T1, hOATP1B1; experiment: Cellular uptake and kinetics in HEK293-hOATP1B1 vs Mock cells; format: in vitro ADME; conditions: 100 μmol/L
[3] = system: mOatp1a4; experiment: qRT-PCR of mOatp1a4 mRNA in liver of treated mice; format: in vivo; conditions: mice given 20 mg/kg TDE with 20 mg/kg IPT, ISP or 200 mg/kg AD extract, 4 h
[4] = target: T2, hOATP2B1 (Homo sapiens, UniProt O94956); experiment: Cellular uptake in HEK293-hOATP2B1 vs Mock cells; format: in vitro ADME; conditions: 100 μmol/L, substrate if >2-fold of wild type
T2 sequence (O94956 1-709): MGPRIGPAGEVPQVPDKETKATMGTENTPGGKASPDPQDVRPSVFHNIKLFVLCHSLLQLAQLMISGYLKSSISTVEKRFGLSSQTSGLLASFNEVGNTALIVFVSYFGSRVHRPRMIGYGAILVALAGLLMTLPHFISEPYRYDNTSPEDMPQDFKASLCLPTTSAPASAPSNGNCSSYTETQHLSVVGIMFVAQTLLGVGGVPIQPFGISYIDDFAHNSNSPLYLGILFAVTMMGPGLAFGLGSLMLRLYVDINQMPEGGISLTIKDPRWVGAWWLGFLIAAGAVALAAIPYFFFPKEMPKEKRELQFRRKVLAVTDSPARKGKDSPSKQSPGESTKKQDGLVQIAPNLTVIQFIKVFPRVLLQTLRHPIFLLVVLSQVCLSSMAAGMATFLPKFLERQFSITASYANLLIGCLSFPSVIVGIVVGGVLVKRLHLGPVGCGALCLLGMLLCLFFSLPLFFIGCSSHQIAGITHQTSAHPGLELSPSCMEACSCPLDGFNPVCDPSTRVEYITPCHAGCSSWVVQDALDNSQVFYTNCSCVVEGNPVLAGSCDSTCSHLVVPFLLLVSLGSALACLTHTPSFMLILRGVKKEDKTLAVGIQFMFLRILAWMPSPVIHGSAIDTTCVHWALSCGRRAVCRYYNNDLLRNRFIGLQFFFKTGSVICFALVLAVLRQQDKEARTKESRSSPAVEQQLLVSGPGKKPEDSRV

Structure (SMILES) | inhibition to hOATP1B1 [1] | accumulation in hOATP1B1-overexpressed cell lines compared to wild type [2] | mRNA level of mOatp1a4 decreased to, compared to TDE alone [3] | accumulation in HEK293-hOATP2B1 vs HEK293 wild type [4]
CC(C)=CCOc1c2occc2cc2ccc(=O)oc12 [IPT, imperatorin] | weak or no inhibition | could largely accumulate | 36% | less than 2 fold
CC(C)=CCOc1c2ccoc2cc2oc(=O)ccc12 [ISP, isoimperatorin] | weak or no inhibition | could largely accumulate | 61% | less than 2 fold
